From ChEMBL document CHEMBL4402570, “Discovery and Optimization of Novel Pyrazolopyrimidines as Potent and Orally Bioavailable Allosteric HIV-1 Integrase Inhibitors” (J Med Chem, 2020)

Experiments:
[1] = test system: Human immunodeficiency virus 1; test: Antiviral activity against HIV1 NL4-3 infected in human MT2 cells measured after 3 to 4 days by luciferase reporter gene assay; type: functional, organism-based; conditions: Human immunodeficiency virus 1, NL4-3, MT2
[2] = biological target: Human immunodeficiency virus type 1 integrase (Human immunodeficiency virus 1, UniProt Q7ZJM1); test: Allosteric inhibition of [3H]-2-tert-butoxy-2-[2-methyl-4-(p-tolyl)-3-quinolyl]acetic acid binding to HIV1 integrase measured after 1 hr under dark condition by microbeta plate reader method
Sequence of Human immunodeficiency virus type 1 integrase (Q7ZJM1 whole entry): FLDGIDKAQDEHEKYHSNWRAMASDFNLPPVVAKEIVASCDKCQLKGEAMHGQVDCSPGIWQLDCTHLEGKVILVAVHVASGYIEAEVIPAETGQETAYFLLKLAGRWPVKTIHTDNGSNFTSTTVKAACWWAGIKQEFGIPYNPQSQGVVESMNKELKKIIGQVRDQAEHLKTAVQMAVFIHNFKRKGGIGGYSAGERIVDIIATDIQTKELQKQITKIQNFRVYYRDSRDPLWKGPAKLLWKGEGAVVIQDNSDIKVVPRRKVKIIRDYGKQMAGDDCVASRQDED
Method in brief: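 Scintillation proximity displacement of tritiated LEDGF-site inhibitor from purified HIV-1 integrase (13 μM) premixed 1 h with PVT SPA beads (2 mg/mL); […]. Buffer 26 mM MOPS pH 7.0, 11 mM DTT, 100 mM NaCl, 20 mM MgCl2, 0.05% NP-40, 5% PEG-8000. Compounds 100 μM to 0.0512 nM, ten 5-fold dilutions. 1 h rocking, RT, dark; read after overnight; Ki derived.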

[3] = Stability of the compound in human liver microsomes assessed as parent compound remaining at 0.5 uM measured after 10 mins in presence of NADPH by LC-MS/MS analysis; type: ADME, Microsome; conditions: read-out: Stability
Method in brief: (§1)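 CYP-mediated turnover: 0.5 μM compound with human or rat liver microsomes (1 mg/mL) in 100 mM sodium phosphate pH 7.4, 6.6 mM MgCl2, 37 °C; started with NADPH, DMSO 0.014%. Samples quenched at 0 and 10 min; parent remaining by LC-MS/MS; duplicate.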

[4] = Permeability of the compound in pH 7.4 buffer at 100 uM measured after 4 hrs by sandwich-PAMPA; type: ADME; conditions: read-out: permeability
Method in brief: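 Parallel artificial membrane permeability: compound at 100 μM in donor buffer pH 7.4, permeating to acceptor through artificial membrane over 4 h; donor, acceptor and t0 solutions read by UV plate reader; triplicate.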

[5] = Stability of the compound in rat liver microsomes assessed as parent compound remaining at 0.5 uM measured after 10 mins in presence of NADPH by LC-MS/MS analysis; type: ADME, Microsome; conditions: read-out: Stability; method in brief: as §1
[6] = Volume of distribution at steady state in Sprague-Dawley rat at 1 mg/kg, iv infusion for 10 mins or 5 mg/kg, po administered via gavage by LC-MS/MS analysis; type: ADME, organism-based; conditions: in vivo, read-out: Vdss
Method in brief: (§2)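 Rats given iv via implanted venous cannula as 10 min infusion, or oral gavage after overnight fast; vehicle 10% dimethylacetamide/90% PEG400 for both routes. Plasma from venous-port blood, treated with CH3CN containing internal standard, analysed by LC-MS/MS; oral plasma levels followed 24 h after 5 mg/kg. Parameters by noncompartmental analysis of concentration-time data.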

[7] = test system: Human immunodeficiency virus 1; test: Antiviral activity against HIV1 NL4-3 infected in human MT2 cells measured after 3 to 4 days in presence of human serum albumin by luciferase reporter gene assay; type: functional, organism-based; conditions: Human immunodeficiency virus 1, NL4-3, MT2
[8] = Oral bioavailability in Sprague-Dawley rat at 5 mg/kg administered via gavage by LC-MS/MS analysis; type: ADME, organism-based; conditions: in vivo; method in brief: as §2
[9] = Cmax in Sprague-Dawley rat at 1 mg/kg, iv infusion for 10 mins or 5 mg/kg, po administered via gavage by LC-MS/MS analysis; type: ADME, organism-based; conditions: in vivo; method in brief: as §2
[10] = Therapeutic index, ratio of CC50 for human MT2 cells to EC50 for HIV1 NL4-3 infected in human MT2 cells; type: toxicity, cell-based; conditions: read-out: Ratio CC50/EC50
[11] = AUC (0 to 24 hrs) in Sprague-Dawley rat at 1 mg/kg, iv infusion for 10 mins or 5 mg/kg, po administered via gavage by LC-MS/MS analysis; type: ADME, organism-based; conditions: in vivo; method in brief: as §2
[12] = Clearance in Sprague-Dawley rat at 1 mg/kg, iv infusion for 10 mins or 5 mg/kg, po administered via gavage by LC-MS/MS analysis; type: ADME, organism-based; conditions: in vivo; method in brief: as §2
[13] = Half life in Sprague-Dawley rat at 1 mg/kg, iv infusion for 10 mins or 5 mg/kg, po administered via gavage by LC-MS/MS analysis; type: ADME, organism-based; conditions: in vivo; method in brief: as §2
[14] = Tmax in Sprague-Dawley rat at 1 mg/kg, iv infusion for 10 mins or 5 mg/kg, po administered via gavage by LC-MS/MS analysis; type: ADME, organism-based; conditions: in vivo; method in brief: as §2
[15] = test system: Human immunodeficiency virus 1; test: Selectivity ratio of EC50 for HIV1 NL4-3 infected in human MT2 cells in presence of human serum albumin to EC50 for HIV1 NL4-3 infected in human MT2 cells in absence of human serum albumin; type: functional
[16] = Cytotoxicity against human MT2 cells measured after 4 days by XTT assay; type: cell-based
Method in brief: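 MT-2 cell viability measured by XTT after 4 days of compound exposure, run in parallel with the antiviral assay; CC50 from n ≥ 2 determinations.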

[17] = test system: Human immunodeficiency virus 1; test: Antiviral activity against HIV1 NL4-3 harboring G140S/Q148H mutant infected in human MT2 cells measured after 3 to 4 days by luciferase reporter gene assay; type: functional, organism-based; conditions: Human immunodeficiency virus 1, NL4-3, MT2
Method in brief: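 MT-2 cells (RPMI 1640, 10% heat-inactivated FBS, 10 mM HEPES pH 7.55, 2 mM L-glutamine, penicillin/streptomycin) infected with titered NL4-3 Renilla luciferase reporter virus (luciferase replacing nef) carrying integrase G140S/Q148H, with serial compound dilutions from 10 mM DMSO stock, final DMSO 1%; luciferase read after 3–4 days; EC50 from median effect equation; n ≥ 2, some n = 1.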

| Compound | EC50 [1] [µM] | remaining at 10 min, 0.5 µM [3] [%] | Papp at 4 h, 100 µM [4] [×10⁻⁶ cm/s] | remaining at 10 min, 0.5 µM [5] [%] | Ki [2] [µM] | further results |
| --- | --- | --- | --- | --- | --- | --- |
| Cc1nc2cc(-c3ccccc3)nn2c(N2CCCCCC2)c1C(OC(C)(C)C)C(=O)O (stereo not drawn) | 2.3 |  |  |  | 0.43 |  |
| Cc1nc2cc(-c3ccccc3)nn2c(-c2cc(F)c3c(c2C)CCCO3)c1[C@H](OC(C)(C)C)C(=O)O | 0.11 |  |  |  | 0.09 | EC50 [17]: 0.09 µM |
| Cc1ccc(-c2c(C(OC(C)(C)C)C(=O)O)c(C)nc3ccnn23)cc1 (stereo not drawn) | 4.5 |  |  |  | 2 |  |
| Cc1nc2cc(-c3cccc(-c4ccccc4)c3)nn2c(-c2cc(F)c3c(c2C)CCCO3)c1C(OC(C)(C)C)C(=O)O (racemic) | 0.015 | 86 | 65.2 | 100 |  | EC50 [17]: 0.01 µM |
| Cc1nc2cc(-c3ccccc3)nn2c(C)c1C(OC(C)(C)C)C(=O)O (stereo not drawn) | > 40 |  |  |  | > 40 |  |
| Cc1nnc(C(=O)NC(C)(C)c2nc(C(=O)NCc3ccc(F)cc3)c(O)c(=O)n2C)o1 [RALTEGRAVIR] | 0.002 |  |  |  |  | EC50 [17]: 2.42 µM |
| Cc1nc2ccccc2c(-c2ccc3c4c(ccnc24)CCO3)c1[C@H](OC(C)(C)C)C(=O)O [BI-224436] | 0.05 |  |  |  |  | selectivity ratio [10]: 66800; CC50 at 96 h [16]: 3340 µM |

The next lines start with results.

| EC50 [1] [µM] | remaining at 10 min, 0.5 µM [3] [%] | Papp at 4 h, 100 µM [4] [×10⁻⁶ cm/s] | remaining at 10 min, 0.5 µM [5] [%] | Compound | Ki [2] [µM] | further results |
| --- | --- | --- | --- | --- | --- | --- |
| 0.13 |  |  |  | Cc1nc2cc(-c3cccc(-c4ccccc4)c3)nn2c(N2CCC(C)(C)CC2)c1C(OC(C)(C)C)C(=O)O (stereo not drawn) |  |  |
| > 40 |  |  |  | COc1cccc(-c2c(C(OC(C)(C)C)C(=O)O)c(C)nc3cc(-c4ccccc4)nn23)c1 (stereo not drawn) | 15.3 |  |
| 18 |  |  |  | Cc1ccc(-c2c(C(OC(C)(C)C)C(N)=O)c(C)nc3cc(-c4ccccc4)nn23)cc1 (stereo not drawn) |  |  |
| 0.06 | 84 | 31.3 | 79 | Cc1nc2cc(-c3ccc(OCc4ccccc4)cc3)nn2c(-c2cc(F)c3c(c2C)CCCO3)c1C(OC(C)(C)C)C(=O)O (stereo not drawn) |  |  |
| 0.1 | 95 | 49.2 | 94 | Cc1ccc(-c2cc3nc(C)c(C(OC(C)(C)C)C(=O)O)c(-c4cc(F)c5c(c4C)CCCO5)n3n2)cc1 (stereo not drawn) |  |  |
| 0.003 | 100 | 60.8 | 89 | Cc1nc2cc(-c3cccc(-c4ccccc4F)c3)nn2c(-c2cc(F)c3c(c2C)CCCO3)c1[C@H](OC(C)(C)C)C(=O)O |  | Vd [6]: 0.7 L/kg; EC50 [7]: 0.019 µM; bioavailability [8]: 44%; Cmax [9]: 803 nM; selectivity ratio [10]: 6360; AUC(0-t) [11]: 4.73 µM·h; clearance [12]: 13 mL/min/kg; half-life [13]: 2 h; Tmax [14]: 2.7 h; Ratio EC50 [15]: 6; CC50 at 96 h [16]: 19.1 µM |
| 0.003 | 46 | 48.8 | 94 | Cc1nc2cc(-c3cccc(-c4ccncc4)c3)nn2c(-c2cc(F)c3c(c2C)CCCO3)c1[C@H](OC(C)(C)C)C(=O)O |  | EC50 [7]: 0.07 µM; selectivity ratio [10]: 4410; Ratio EC50 [15]: 23; CC50 at 96 h [16]: 13.2 µM |
| 0.02 | 72 | 57 | 83 | Cc1nc2cc(-c3cccc(OCc4ccccc4)c3)nn2c(-c2cc(F)c3c(c2C)CCCO3)c1C(OC(C)(C)C)C(=O)O (stereo not drawn) |  |  |
| 13 |  |  |  | Cc1nc2cc(-c3ccccc3)nn2c(-c2cc(F)c3c(c2C)CCCO3)c1[C@@H](OC(C)(C)C)C(=O)O | > 53 |  |
| 0.62 |  |  |  | Cc1ccc(-c2c(C(OC(C)(C)C)C(=O)O)c(C)nc3cc(-c4ccccc4)nn23)cc1 (stereo not drawn) | 0.68 to 0.7 | CC50 at 96 h [16]: 77 µM |
